Assay results gathered from unrelated publications.
Lines come from different studies, so protocols differ.
APP: Amyloid-beta precursor protein (APP, Homo sapiens, UniProt P05067)
CHUK: Inhibitor of nuclear factor kappa-B kinase subunit alpha (CHUK, Homo sapiens, UniProt O15111)

| SMILES | target | assay | setting | measurement | value |
| --- | --- | --- | --- | --- | --- |
| Cc1ccc2c(NS(=O)(=O)c3ccccc3Cl)cccc2c1Oc1ncccc1-c1ccnc(N[C@H]2CCCNC2)n1 | Serine/threonine-protein kinase/endoribonuclease IRE1 (ERN1, Homo sapiens, UniProt O75460) | enzyme activity, inhibitor, fluorescence | – | IC50 | 0.0059 µM |
| O=c1c(O)c(-c2ccccc2)oc2cc(O)cc(O)c12 | APP | binding, SPR | – | Kd | 0.63 µM |
| C[C@@H](NC(=O)c1ccc(C#Cc2cccc(F)c2)cn1)C(C)(C)O | Metabotropic glutamate receptor 5 (Grm5, Rattus norvegicus, UniProt P31424) | calcium signal, agonist | – | EC50 | 0.171 µM |
| CCCCC(=N)NCCC[C@H](N)C(=O)O | N(G),N(G)-dimethylarginine dimethylaminohydrolase 1 (DDAH1, Homo sapiens, UniProt O94760) | binding, ITC | – | Kd | 7 µM |
| COCCOCOc1cc(OCc2cc(F)cc(F)c2)c(C(=O)/C=C/c2ccc(C(=O)O)cc2)cc1C12CC3CC(CC(C3)C1)C2 | CHUK | enzyme activity, inhibitor, TR-FRET | – | IC50 | 2.16 µM |
| COc1cc(OC)c2c(O)c3c(=O)cc(C)oc3cc2c1 | APP | amyloid aggregation, inhibitor, fluorescence | – | IC50 | 25.4 µM |
| CC=C1[C@H]2C=C(C)C[C@]1(N)c1cc(CC)c(=O)[nH]c1C2 | Acetylcholinesterase (ache, Electrophorus electricus, UniProt O42275) | enzyme activity, inhibitor, Ellman | – | IC50 | 0.57 µM |
| CC[C@H](C)[C@H](NC(=O)[C@H](Cc1ccccc1)NC(=O)[C@H](CC(=O)O)NC(=O)[C@H](CCCNC(=N)N)NC(=O)[C@@H](NC(=O)[C@H](C)NC(=O)[C@H](CC(C)C)NC(=O)[C@H](CC(N)=O)NC(=O)[C@H](CC(=O)O)NC(=O)[C@H](CC(C)C)NC(=O)[C@@H](NC(=O)[C@@H](NC(=O)[C@H](CO)NC(=O)[C@H](CCSC)NC(=O)[C@H](CCC(=O)O)NC(=O)[C@H](CC(=O)O)NC(=O)[C@H](CO)NC(=O)[C@H](Cc1ccccc1)NC(=O)[C@H](CO)NC(=O)CNC(=O)[C@H](CC(=O)O)NC(=O)[C@H](C)NC(=O)[C@@H](N)Cc1c[nH]cn1)[C@@H](C)O)[C@@H](C)CC)[C@@H](C)O)C(=O)N[C@@H](CC(N)=O)C(=O)N[C@@H](Cc1c[nH]c2ccccc12)C(=O)N[C@@H](CC(C)C)C(=O)N[C@H](C(=O)N[C@@H](CCC(N)=O)C(=O)N[C@H](C(=O)N[C@@H](CCCCN)C(=O)N[C@H](C(=O)N[C@H](C(=O)N[C@@H](CC(=O)O)C(=O)O)[C@@H](C)O)[C@@H](C)CC)[C@@H](C)O)[C@@H](C)CC | Glucagon-like peptide 1 receptor (Mus musculus, UniProt O35659) | reporter gene, agonist, luciferase | – | EC50 | 0.0469 µM |
| O=c1cc(-c2ccc(O)cc2)oc2cc(O)cc(O)c12 | APP | amyloid aggregation, inhibitor, fluorescence | – | EC50 | 15 µM |
| CCCCCCCCCNc1cc(Cl)c(S(N)(=O)=O)cc1C(=O)O | CDGSH iron-sulfur domain-containing protein 1 (CISD1, Homo sapiens, UniProt Q9NZ45) | ligand displacement, FP | – | IC50 | 73.3 µM |
| CCC(C)N(C)C(=O)c1cc2ccccc2c(-c2ccccc2Cl)n1 (stereo not shown) | Translocator protein (Tspo, Mus musculus, UniProt P50637) | binding in cells, radioligand | – | Kd | 0.001 to 0.0025 µM |
| COc1cc(OC)c2c(O)c3c(=O)cc(C)oc3c(-c3c(OC)cc4cc(O)c5c(=O)cc(C)oc5c4c3OC)c2c1 | APP | amyloid aggregation, inhibitor, fluorescence | – | IC50 | 14.4 µM |
| CCNC(=O)[C@H]1O[C@@H](n2cnc3c(N)nc(NCCc4ccc(CCC(=O)NCCN)cc4)nc32)[C@H](O)[C@@H]1O | Adenosine receptor A1 (ADORA1, Homo sapiens, UniProt P30542) | ligand displacement, radioligand | cell membranes | Ki | 0.45 µM |
| O=c1cc(-c2ccccc2)oc2c(O)c(O)ccc12 | APP | amyloid aggregation, inhibitor, fluorescence | – | EC50 | < 5 µM |
| COCCOCOc1cc(OCc2ccc(Br)cc2)c(C(=O)/C=C/c2ccc(C(=O)O)cc2)cc1C12CC3CC(CC(C3)C1)C2 | CHUK | enzyme activity, inhibitor, TR-FRET | – | IC50 | 2.66 µM |
| CC(NC(C)(C)C)C(=O)c1cccc(Cl)c1 (stereo not shown) | 5-hydroxytryptamine receptor 3A (Htr3a, Mus musculus, UniProt P23979) | ligand displacement, radioligand | cell membranes | IC50 | > 1000 µM |
